Usually EC50 stands for the concentration at which the effect is half-maximal. A high value points to a need for much substance. For orientation: CC50 means the concentration at which the toxic effect on the cells reaches its halfway point. As usually defined, the IC50 is the concentration that gives 50% inhibition. As a reminder, the Kd is the constant that tells how readily two partners part at equilibrium.

Activity calls are given as the source filed them. Some results are limits rather than exact numbers.

Series [1] has as its system Staphylococcus aureus. Briefly: Antibacterial activity against multidrug resistant Staphylococcus aureus ATCC BAA-44 after 6 to 8 hrs. Type of series: functional, organism-based.
Series [2] is described as follows: Cytotoxicity against human THLE3 cells after 48 hrs by Alamar blue assay. The class given is cell-based. In short, it runs like this:
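THLE-3 cells, grown in BEBM with the BEGM kit and 10% FBS, were seeded at 1,500 cells/well and allowed 24 h at 37°C, 5% CO2. Compounds were then added at 100 µM to 46 nM final (3-fold steps, 0.1% DMSO) for 48 h. […] CC50 is the log-average of at least triplicate runs.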
In general terms: Alamar Blue is a resazurin reagent that responds to reducing activity.

Series [3] deals with T1, E. coli GroEL/ES (Escherichia coli, UniProt P0A6F5). Description: Inhibition of Escherichia coli GroEL expressed in Escherichia coliDH5alpha/Escherichia coli GroES expressed in Escherichia coli BL21 (DE3) assessed as reduction in GroEL/GroES-mediated denatured MDH refolding by measuring MDH enzyme activity using sodium mesoxalate as substrate after 20 to 40 mins by spectrometric analysis. An outline of the steps: (§1)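 Coupled refolding assay: denatured rhodanese or MDH refolded by GroEL/ES (50 nM GroEL tetradecamer, 700 nM subunits), read-out via enzymatic activity of refolded substrate; counter-screened against native enzyme activity. IC₅₀ as back-calculated mean of log-transformed replicate values.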

A further series deals with HSP60/HSP10 (Homo sapiens, UniProt P10809). Description: Inhibition of human N-terminal octa-His-tagged HSP60 expressed in Escherichia coli Rosetta(DE3) pLysS/human HSP10 expressed in Escherichia coli Rosetta(DE3) assessed as reduction in HSP60/HSP10-mediated denatured MDH refolding by measuring MDH enzyme activity using sodium mesoxalate as substrate after 40 to 60 mins by spectrometric analysis. An outline of the steps: (§2)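 Chaperonin-mediated refolding of denatured MDH, coupled to MDH enzymatic activity as the reporter. Human HSP60/10 (HSP60 without its 26-residue mitochondrial signal peptide) or E. coli GroEL/ES was used, with GroEL tetradecamer at 50 nM (700 nM subunits) during the refolding cycle. IC50s from replicate dose-response curves were averaged as logs after ROUT outlier removal.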

Series [4] addresses T2, Thiosulfate sulfurtransferase (Homo sapiens, UniProt Q16762).
T2 sequence (Q16762 whole entry): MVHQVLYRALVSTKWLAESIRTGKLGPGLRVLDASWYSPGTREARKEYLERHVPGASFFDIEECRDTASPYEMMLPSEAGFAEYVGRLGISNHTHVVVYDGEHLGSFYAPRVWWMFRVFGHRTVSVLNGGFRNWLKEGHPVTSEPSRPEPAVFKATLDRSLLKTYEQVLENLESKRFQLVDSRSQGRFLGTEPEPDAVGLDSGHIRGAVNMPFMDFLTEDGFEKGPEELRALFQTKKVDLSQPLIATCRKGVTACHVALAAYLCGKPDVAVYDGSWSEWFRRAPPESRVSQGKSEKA
Briefly: Inhibition of refolded rhodanese (unknown origin) preincubated with Escherichia coli GroEL/GroES for 60 mins by measuring […] after 20 to 40 mins by spectrometric analysis.

A short description of series [5]: Inhibition of refolded MDH (unknown origin) preincubated with Escherichia coli GroEL/GroES for 45 mins using sodium mesoxalate as substrate by spectrometric analysis. Also noted: species or system Homo sapiens. In short, it runs like this:
as §2

Another series relates to Acinetobacter baumannii. Description: Antibacterial activity against Acinetobacter baumannii ATCC 19606 after 24 hrs. The class given is functional, organism-based. To be noted: for Activity: ATCC 19606 = CIP 70.34 = JCM 6841. An outline of the steps:
(§3)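 Stagnant liquid-culture proliferation assay at 37°C in broth cation-adjusted with 25 mg/L Ca²⁺ and 12.5 mg/L Mg²⁺, with compounds stamped into the wells. […] OD600 turbidity was read at 6–8 h (K. pneumoniae, E. cloacae, P. aeruginosa) or 24 h (A. baumannii). EC50 came from non-linear regression, averaged in log form over replicates.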

Series [6] can be described thus: Selectivity index, ratio of CC50 for human THLE3 cells to EC50 for multidrug resistant Staphylococcus aureus ATCC BAA-44. The class given is toxicity. The note with it: read-out: Ratio CC50/EC50.
Series [7] deals with T1, E. coli GroEL/ES. Briefly: Inhibition of Escherichia coli GroEL expressed in Escherichia coli DH5alpha/Escherichia coli GroES expressed in Escherichia coli BL21 (DE3) assessed as reduction in GroEL/GroES-mediated denatured rhodanese refolding by measuring rhodanese enzyme activity after 45 mins by spectrometric analysis. In short, it runs like this: as §1
Series [8] deals with Staphylococcus aureus. Briefly: Antibacterial activity against multidrug resistant Staphylococcus aureus ATCC BAA-44 at >100 uM passaged for 12 days in fresh liquid media supplemented with compound followed by re-culturing for 24 hrs on agar and another 24 hrs in liquid medium. Type of series: functional, organism-based. An outline of the steps:
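After 12-day serial passage under compound, resistant culture regrown without inhibitor 24 h on agar then 24 h in liquid medium, then retested for growth inhibition; % growth inhibition averaged (±SD) from 4 replicates.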

A short description of series [9]: Binding affinity to Escherichia coli GroEL expressed in Escherichia coli DH5alpha by ITC assay. An outline of the steps:
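ITC at 20°C: 400 µM GroEL (monomer) in syringe titrated into 50 µM compound in cell, matched buffer 20 mM HEPES pH 7.4, 50 mM KCl, 10 mM MgCl₂, 1% DMSO; 0.4 µL first injection discarded, then 2.0 µL injections at 3-min intervals, 600 rpm. Single-site fit gave Kd, n, ΔH, ΔS; five or six replicates.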
(Isothermal titration calorimetry measures the heat released or taken up as one component is titrated into another.)

For series [10], the system named is Staphylococcus aureus. Description: Antibacterial activity against multidrug resistant Staphylococcus aureus ATCC BAA-44 at >100 uM passaged for 12 days in fresh liquid media supplemented with compound. Type of series: functional, organism-based.
The next series relates to Klebsiella pneumoniae. Description: Antibacterial activity against Klebsiella pneumoniae ATCC 13883 after 6 to 8 hrs. The class given is functional, organism-based. An outline of the steps: as §3
The subject of a further series is Pseudomonas aeruginosa. Briefly: Antibacterial activity against Pseudomonas aeruginosa ATCC 10145 after 6 to 8 hrs. The class given is functional, organism-based. In short, it runs like this:
as §3

The next series deals with Enterobacter cloacae. Briefly: Antibacterial activity against Enterobacter cloacae subsp. cloacae ATCC 13047 after 6 to 8 hrs. The class given is functional, organism-based. In short, it runs like this:
as §3

T1 sequence (P0A6F5 whole entry, looked up): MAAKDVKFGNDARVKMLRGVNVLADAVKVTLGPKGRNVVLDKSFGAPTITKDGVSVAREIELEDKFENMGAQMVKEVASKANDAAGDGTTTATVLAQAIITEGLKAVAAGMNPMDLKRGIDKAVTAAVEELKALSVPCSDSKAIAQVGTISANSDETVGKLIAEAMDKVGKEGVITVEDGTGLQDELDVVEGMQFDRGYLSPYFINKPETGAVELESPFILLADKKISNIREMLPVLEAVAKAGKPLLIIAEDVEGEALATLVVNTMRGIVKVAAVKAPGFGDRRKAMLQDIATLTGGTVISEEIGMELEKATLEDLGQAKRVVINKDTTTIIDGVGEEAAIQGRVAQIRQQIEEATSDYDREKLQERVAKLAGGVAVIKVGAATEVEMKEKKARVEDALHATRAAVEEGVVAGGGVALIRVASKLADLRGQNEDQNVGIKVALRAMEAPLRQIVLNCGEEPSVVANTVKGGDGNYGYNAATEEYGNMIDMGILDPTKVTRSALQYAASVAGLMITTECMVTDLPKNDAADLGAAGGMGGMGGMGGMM
Sequence of HSP60/HSP10 (P10809 whole entry): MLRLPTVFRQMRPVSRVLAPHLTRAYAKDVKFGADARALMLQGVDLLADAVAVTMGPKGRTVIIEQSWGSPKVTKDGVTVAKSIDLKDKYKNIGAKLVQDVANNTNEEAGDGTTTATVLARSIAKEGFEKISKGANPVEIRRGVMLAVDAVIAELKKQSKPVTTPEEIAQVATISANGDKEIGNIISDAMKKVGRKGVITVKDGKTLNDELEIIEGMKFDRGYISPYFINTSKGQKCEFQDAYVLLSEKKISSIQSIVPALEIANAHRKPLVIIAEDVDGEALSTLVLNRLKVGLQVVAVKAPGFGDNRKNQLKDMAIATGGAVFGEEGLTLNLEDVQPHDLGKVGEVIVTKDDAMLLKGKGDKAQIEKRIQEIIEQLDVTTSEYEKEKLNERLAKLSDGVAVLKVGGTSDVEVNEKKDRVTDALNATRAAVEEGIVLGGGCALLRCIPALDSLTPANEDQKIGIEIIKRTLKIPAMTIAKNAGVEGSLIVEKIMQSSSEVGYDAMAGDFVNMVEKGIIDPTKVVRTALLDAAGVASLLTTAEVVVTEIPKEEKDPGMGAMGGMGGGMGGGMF
Sequence of HSP60/HSP10 (P61604 whole entry, further chain): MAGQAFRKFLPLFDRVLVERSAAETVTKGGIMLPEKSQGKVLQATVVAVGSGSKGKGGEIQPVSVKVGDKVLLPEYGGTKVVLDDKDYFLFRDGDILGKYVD

In the series with Staphylococcus aureus [1], `O=S(=O)(Nc1ccc2oc(-c3ccc(NS(=O)(=O)c4ccc(Cl)s4)cc3)nc2c1)c1cccc(C(F)(F)F)c1` displayed an EC50 of 1.1 µM. For the same molecule, the half-maximal cytotoxic concentration (CC50) at 48 h in series [2] came out at 36 µM. Moreover, the IC50 is 6.7 µM at E. coli GroEL/ES [3], 5 µM on HSP60/HSP10, > 100 µM in [4] and 43 µM in series [5].
Take `O=S(=O)(Nc1ccc(-c2nc3cc(NS(=O)(=O)c4ccc(Cl)s4)ccc3o2)cc1)c1ccc(Cl)c(C(F)(F)F)c1`: the EC50 with Acinetobacter baumannii (ATCC 19606 = CIP 70.34 = JCM 6841, 24 h) was 37 µM; with Staphylococcus aureus [1] it was 2 µM. The molecule further came in with a CC50 at 48 h in series [2] of 22 µM. In addition, the half-inhibitory concentration (IC50) at HSP60/HSP10 was 6.1 µM; in [4] it was > 100 µM; in [5], > 63 µM.
For the molecule `O=[N+]([O-])c1cc(S(=O)(=O)Nc2ccc(-c3nc4cc(NS(=O)(=O)c5ccc(Cl)s5)ccc4o3)cc2)ccc1Cl`, in the series with Staphylococcus aureus [1], the response was half-maximal at 1.7 µM (EC50). Besides, in series [2], the CC50 at 48 h is 17 µM. In addition, the selectivity ratio in series [6] is 10. The IC50 on E. coli GroEL/ES [3] was 1.5 µM; on E. coli GroEL/ES [7], 2 µM; on HSP60/HSP10, 2.1 µM; in series [4], 53 µM; in series [5], 34 µM. Moreover, the result in the series with Staphylococcus aureus [8] was Active.
In the series on Staphylococcus aureus [1], `O=S(=O)(Nc1ccc2oc(-c3ccc(NS(=O)(=O)c4ccc(Cl)s4)cc3)nc2c1)c1ccc(Cl)c(Cl)c1` gave an EC50 of 0.53 µM. In [2], the 50% cytotoxic concentration (CC50) at 48 h was found to be 24 µM. Also, in [6], the selectivity ratio is 46. The half-maximal inhibitory concentration (IC50) at E. coli GroEL/ES [3] was 5.1 µM; at E. coli GroEL/ES [7], 6.4 µM; on HSP60/HSP10, 4.7 µM; in series [4], > 100 µM; in [5], > 63 µM.
In the series on Staphylococcus aureus [1], `NCc1ccc(S(=O)(=O)Nc2ccc(-c3nc4cc(NS(=O)(=O)c5ccc(Cl)s5)ccc4o3)cc2)cc1` returned an EC50 of 19 µM. Besides, the values for the concentration for half-maximal inhibition (IC50) on E. coli GroEL/ES [3] and at E. coli GroEL/ES [7] were 1.3 µM and 3.2 µM, respectively. The molecule further yielded a Kd in series [9] of 0.036 µM. For the same molecule, the result with Staphylococcus aureus [10] was Active.
With `NCc1ccc(S(=O)(=O)Nc2ccc3oc(-c4ccc(NS(=O)(=O)c5ccc(Cl)s5)cc4)nc3c2)cc1`, the IC50 at E. coli GroEL/ES [3] came to 3.1 µM. The Kd in series [9] was found to be 0.15 µM.
`O=[N+]([O-])c1cc(S(=O)(=O)Nc2ccc3oc(-c4ccc(NS(=O)(=O)c5ccc(Cl)s5)cc4)nc3c2)ccc1Cl` registered a 50% effective concentration (EC50) in the series on Staphylococcus aureus [1] of 0.97 µM. In series [2], the 50% cytotoxic concentration (CC50) at 48 h came out at 11 µM. In addition, the IC50 on E. coli GroEL/ES [7] is 1 µM; on HSP60/HSP10, 1 µM; in [4], > 100 µM; in series [5] it was 37 µM.
For the molecule `O=[N+]([O-])c1ccc(S(=O)(=O)Nc2ccc(-c3nc4cc(NS(=O)(=O)c5ccc([N+](=O)[O-])cc5)ccc4o3)cc2)cc1`, the outcome with Klebsiella pneumoniae, in the series with Acinetobacter baumannii, with Pseudomonas aeruginosa and in the series with Enterobacter cloacae was inactive. Moreover, in the series with Staphylococcus aureus [1], the concentration giving a half-maximal response (EC50) was determined as 7.3 µM. The half-maximal cytotoxic concentration (CC50) at 48 h in series [2] stood at 47 µM. For the same molecule, the results for the half-inhibitory concentration (IC50) (at HSP60/HSP10; in [4]; in series [5]) were 51 µM, > 100 µM and > 63 µM, respectively.
As to `O=S(=O)(Nc1ccc(-c2nc3cc(NS(=O)(=O)c4cccc(C(F)(F)F)c4)ccc3o2)cc1)c1cccc(C(F)(F)F)c1`, the result in the series on Klebsiella pneumoniae, in the series with Acinetobacter baumannii, with Pseudomonas aeruginosa and with Enterobacter cloacae was inactive. In the series on Staphylococcus aureus [1], this molecule had a concentration for a half-maximal effect (EC50) of 2 µM. Besides, the CC50 at 48 h in [2] was determined as 24 µM. Moreover, the IC50 is 58 µM at HSP60/HSP10, > 100 µM in series [4] and > 63 µM in series [5].

The record behind these values is ChEMBL document CHEMBL4152346, “Sulfonamido-2-arylbenzoxazole GroEL/ES Inhibitors as Potent Antibacterials against Methicillin-Resistant Staphylococcus aureus (MRSA)” (J Med Chem, 2018).
